Laboratory results from ChEMBL document CHEMBL1944597, “Synthesis and evaluation of non-basic inhibitors of urokinase-type plasminogen activator (uPA)” (Bioorg Med Chem, 2012).

Key:
[1] = target: Tissue-type plasminogen activator (Homo sapiens, UniProt P00750); test: Inhibition of recombinant tPA using H-D-Ile-Pro-Arg-pNA.2HCl as substrate preincubated for 15 mins prior substrate addition measured for 10 mins by spectrophotometry
Outline: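 Recombinant tPA, about 5 mU, in Tris buffer pH 8.3, with inhibitor at 0–250 µM final from DMSO stocks, preincubated 15 min at 37 °C. […] Initial rate came from 405 nm absorbance (0–0.25 AU, 10 min) at 37 °C, measured in duplicate. IC50 was the inhibitor level reducing activity to 50%.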

Prothrombin = Prothrombin (Homo sapiens, UniProt P00734); test: Inhibition of human plasma thrombin using pyroGlu-Pro-Arg-p-NA.HCl as substrate preincubated for 15 mins prior substrate addition measured for 10 mins by spectrophotometry
Outline: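 Human plasma thrombin (about 5 mU) in Tris pH 8.3 was given a 15-min 37 °C preincubation with inhibitor at 0–250 µM final, from DMSO stocks. […] Absorbance at 405 nm gave the initial rate over 0–0.25 AU in 10 min, at 37 °C, in duplicate. IC50 was taken as 50% activity loss.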

[2] = target: T1, Urokinase-type plasminogen activator (Homo sapiens, UniProt P00749); test: Inhibition of human uPA using pyroGlu-Gly-Arg-p-NA.HCl as substrate preincubated for 15 mins prior substrate addition measured for 10 mins by spectrophotometry
Plasminogen = Plasminogen (Homo sapiens, UniProt P00747); test: Inhibition of human plasma plasmin using pyroGlu-Pro-Arg-p-NA.HCl as substrate preincubated for 15 mins prior substrate addition measured for 10 mins by spectrophotometry
Outline: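 Plasmin from human plasma, about 5 mU, in Tris buffer pH 7.4, preincubated 15 min at 37 °C with inhibitor (0–250 µM final, DMSO stocks). […] Initial rate was read at 405 nm (0–0.25 AU within 10 min) at 37 °C. Assays ran in duplicate, and IC50 was the concentration halving activity.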

[3] = target: T1, Urokinase-type plasminogen activator; test: Competitive inhibition of human uPA using pyroGlu-Gly-Arg-p-NA.HCl as substrate preincubated for 15 mins prior substrate addition measured for 10 mins by spectrophotometry
Outline: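 Human uPA (about 1 mU) in 50 mM Tris pH 8.8 at 37 °C. […] Initial rate taken over 0–0.25 absorbance units in 10 min. Duplicates; IC50 is the concentration giving 50% activity.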

[4] = target: T1, Urokinase-type plasminogen activator; test: Non-competitive inhibition of human uPA using pyroGlu-Gly-Arg-p-NA.HCl as substrate preincubated for 15 mins prior substrate addition measured for 10 mins by spectrophotometry

Sequence of Tissue-type plasminogen activator (P00750 whole entry): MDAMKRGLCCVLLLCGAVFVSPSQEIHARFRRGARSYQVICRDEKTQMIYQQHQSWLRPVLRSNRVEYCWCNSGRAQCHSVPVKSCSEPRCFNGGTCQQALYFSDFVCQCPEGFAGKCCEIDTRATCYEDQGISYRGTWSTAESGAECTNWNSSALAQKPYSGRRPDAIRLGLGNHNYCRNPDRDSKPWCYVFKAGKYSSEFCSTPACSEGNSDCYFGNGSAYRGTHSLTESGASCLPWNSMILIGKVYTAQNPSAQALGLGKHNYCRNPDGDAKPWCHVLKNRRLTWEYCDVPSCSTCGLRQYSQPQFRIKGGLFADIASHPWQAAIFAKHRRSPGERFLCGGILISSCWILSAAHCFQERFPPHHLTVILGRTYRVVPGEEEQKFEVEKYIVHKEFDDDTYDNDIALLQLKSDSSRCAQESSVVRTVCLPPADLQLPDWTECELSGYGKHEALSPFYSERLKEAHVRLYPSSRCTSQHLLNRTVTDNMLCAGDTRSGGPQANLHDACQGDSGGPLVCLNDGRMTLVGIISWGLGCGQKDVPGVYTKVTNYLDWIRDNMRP
Sequence of Plasminogen (P00747 97-580 limits assumed): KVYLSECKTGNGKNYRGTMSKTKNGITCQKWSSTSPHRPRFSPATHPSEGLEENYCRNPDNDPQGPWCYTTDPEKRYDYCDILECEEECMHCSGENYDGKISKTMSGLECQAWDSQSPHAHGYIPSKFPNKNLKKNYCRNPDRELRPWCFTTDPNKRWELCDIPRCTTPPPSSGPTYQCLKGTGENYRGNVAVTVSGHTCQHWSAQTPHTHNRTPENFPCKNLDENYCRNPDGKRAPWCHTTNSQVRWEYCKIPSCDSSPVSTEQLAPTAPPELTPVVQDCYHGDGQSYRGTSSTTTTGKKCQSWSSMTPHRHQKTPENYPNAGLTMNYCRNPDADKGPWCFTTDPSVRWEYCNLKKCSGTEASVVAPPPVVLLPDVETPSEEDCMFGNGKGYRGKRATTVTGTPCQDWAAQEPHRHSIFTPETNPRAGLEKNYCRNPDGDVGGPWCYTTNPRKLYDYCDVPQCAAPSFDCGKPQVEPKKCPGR
Sequence of Plasminogen (P00747 581-810 limits assumed): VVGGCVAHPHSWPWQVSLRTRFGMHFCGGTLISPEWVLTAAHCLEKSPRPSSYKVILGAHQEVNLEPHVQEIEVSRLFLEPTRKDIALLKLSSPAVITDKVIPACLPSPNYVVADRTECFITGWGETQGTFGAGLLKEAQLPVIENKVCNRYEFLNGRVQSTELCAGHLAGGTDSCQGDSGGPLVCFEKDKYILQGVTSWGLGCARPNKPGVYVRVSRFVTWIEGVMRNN

Row | IC50 [2] [µM] | Structure (SMILES) | also measured
1 | 0.2 | N=C(N)c1ccc(/C=C2/N=C(c3ccccc3)OC2=O)cc1 | IC50 [1]: > 100 µM; IC50 (Prothrombin): > 100 µM; IC50 (Plasminogen): > 100 µM
2 | > 62 | N#Cc1ccc2cc(C(=O)Nc3ccccc3)ccc2c1 | 
3 | > 62 | O=C(Nc1ccccc1)c1ccc2ccccc2c1 | 
4 | > 62 | O=C(O)c1ccc2cc(C(=O)Nc3ccccc3)ccc2c1 | 
5 | 30 | COc1cc(NC(=O)c2ccc3cc(C(N)=O)ccc3c2)cc(OC)c1 | 
6 | 2.9 | COc1cccc(-c2ccc(NC(=O)c3ccc4cc(C(N)=O)ccc4c3)cc2)c1 | IC50 [1]: 5.7 µM; IC50 (Prothrombin): > 62 µM; IC50 (Plasminogen): 12 µM
7 | 20 | COc1cccc(-c2ccc(NC(=O)c3ccc4cc(C#N)ccc4c3)cc2)c1 | 
8 | 4 | COC(=O)c1cccc(-c2ccc(NC(=O)c3ccc4cc(OC)ccc4c3)cc2)c1 | IC50 [1]: 8.4 µM; IC50 (Prothrombin): > 62 µM; IC50 (Plasminogen): 4 µM
9 | 16 | COC(=O)c1cccc(-c2ccc(NS(=O)(=O)c3ccc4ccccc4c3)cc2)c1 | 
10 | 31 | COc1ccc2cc(S(=O)(=O)Nc3ccc(-c4ccccc4)cc3)ccc2c1 | 
11 | > 62 | COc1ccc2cc(S(=O)(=O)Nc3ccc(-c4cccc(Cl)c4)cc3)ccc2c1 | 
12 | 6.9 | COc1ccc2cc(S(=O)(=O)Nc3ccc(-c4cccc([N+](=O)[O-])c4)cc3)ccc2c1 | 
13 | 16 | COC(=O)c1ccc(-c2ccc(NS(=O)(=O)c3ccc4cc(OC)ccc4c3)cc2)cc1 | 
14 | 8 | COc1ccc2cc(S(=O)(=O)Nc3ccc(-c4ccc(OC)c(OC)c4)cc3)ccc2c1 | 

Second part, the compound before the results:

Row | Structure (SMILES) | IC50 [2] [µM] | also measured
15 | N=C(N)c1ccc2cc(C(=O)Nc3ccccc3)ccc2c1 | 13 | IC50 [1]: 125 µM; IC50 (Prothrombin): 56 µM; IC50 (Plasminogen): 22 µM; Ki [3]: 1.9 µM
16 | CCOC(=O)N1CCN(C(=O)[C@H](Cc2cccc(C(=N)N)c2)NS(=O)(=O)c2c(C(C)C)cc(C(C)C)cc2C(C)C)CC1 |  | Ki [1]: 4.9 µM
17 | COc1cc(NC(=O)c2ccc3cc(C(=N)N)ccc3c2)cc(OC)c1 | 2.6 | IC50 [1]: > 62 µM; IC50 (Prothrombin): > 62 µM; IC50 (Plasminogen): 13 µM
18 | C[C@H](NC(=O)[C@@H](CO)NS(=O)(=O)Cc1ccccc1)C(=O)NCc1ccc(C(=N)N)cc1 |  | Ki [1]: 7.4 µM; Ki (Prothrombin): 0.1 µM
19 | COc1ccc2cc(S(=O)(=O)Nc3ccc(-c4cccc(C(F)(F)F)c4)cc3)ccc2c1 | 4.1 | IC50 [1]: 13 µM
20 | O=C(Nc1ccccc1)c1ccc2cc(Br)ccc2c1 | > 62 | 
21 | Nc1ccc2cc(C(=O)Nc3ccccc3)ccc2c1 | > 62 | 
22 | COc1ccc2cc(C(=O)Nc3ccccc3)ccc2c1 | > 62 | 
23 | COC(=O)c1ccc2cc(C(=O)Nc3ccccc3)ccc2c1 | > 62 | 
24 | NC(=O)c1ccc2cc(C(=O)Nc3ccccc3)ccc2c1 |  | IC50 [4]: 15 µM
25 | NCc1ccc(NC(=O)c2ccc3cc(C(N)=O)ccc3c2)cc1 | 45 | 
26 | COC(=O)c1cccc(-c2ccc(NC(=O)c3ccc4ccccc4c3)cc2)c1 | 16 | 
27 | COc1cccc(-c2ccc(NC(=O)c3ccc4ccccc4c3)cc2)c1 | 9.8 | 
28 | COC(=O)c1cccc(-c2ccc(NC(=O)c3ccc4cc(C(N)=O)ccc4c3)cc2)c1 | 3.6 | IC50 [1]: 11 µM; IC50 (Prothrombin): > 125 µM; IC50 (Plasminogen): > 125 µM
29 | NC(=O)c1ccc2cc(C(=O)Nc3ccc(-c4cccc(C(F)(F)F)c4)cc3)ccc2c1 |  | IC50 [1]: 3.4 µM; IC50 (Prothrombin): > 62 µM; IC50 [4]: 2.4 µM; IC50 (Plasminogen): 6.3 µM
30 | NC(=O)c1ccc2cc(C(=O)Nc3ccc(-c4cccc(Cl)c4)cc3)ccc2c1 | 8.1 | 
31 | COc1ccc(-c2ccc(NC(=O)c3ccc4cc(C(N)=O)ccc4c3)cc2OC)cc1 | 6.4 | IC50 [1]: 9.7 µM
32 | COC(=O)c1cccc(-c2ccc(NC(=O)c3ccc4cc(C(=O)OC)ccc4c3)cc2)c1 | 14 | 
33 | COC(=O)c1cccc(-c2ccc(NC(=O)c3ccc4cc(C#N)ccc4c3)cc2)c1 | 9 | 
34 | N#Cc1ccc2cc(C(=O)Nc3ccc(-c4cccc(C(=O)O)c4)cc3)ccc2c1 | > 250 | 

Row | Structure (SMILES) | IC50 [2] [µM] | also measured
35 | COc1cccc(-c2ccc(NC(=O)c3ccc4cc(OC)ccc4c3)cc2)c1 | 4 | IC50 [1]: 21 µM; IC50 (Prothrombin): > 62 µM; IC50 (Plasminogen): 20 µM
36 | COc1ccc2cc(C(=O)Nc3ccc(-c4cccc([N+](=O)[O-])c4)cc3)ccc2c1 | 2.6 | IC50 [1]: 8.6 µM; IC50 (Prothrombin): > 62 µM; IC50 (Plasminogen): 31 µM
37 | COc1ccc2cc(C(=O)Nc3ccc(-c4cccc(C(F)(F)F)c4)cc3)ccc2c1 |  | IC50 [1]: 5.3 µM; IC50 (Prothrombin): > 62 µM; IC50 [4]: 2.1 µM; IC50 (Plasminogen): 6.5 µM
38 | COc1ccc(-c2ccc(NC(=O)c3ccc4cc(OC)ccc4c3)cc2)cc1 | 12 | 
39 | COc1ccc2cc(C(=O)Nc3ccc(-c4ccc(OC)c(OC)c4)cc3)ccc2c1 | 31 | 
40 | COc1ccc(-c2ccc(NC(=O)c3ccc4cc(OC)ccc4c3)cc2OC)cc1 | > 31 | 
41 | COC(=O)c1cccc(-c2ccc(NC(=O)c3ccc4cc(Cl)ccc4c3)cc2)c1 | 7 | 
42 | COC(=O)c1cccc(-c2ccc(NC(=O)c3ccc4cc(Br)ccc4c3)cc2)c1 | 11 | 
43 | COC(=O)c1cccc(-c2ccc(NC(=O)c3ccc4cc(N)ccc4c3)cc2)c1 | 31 | 
44 | COC(=O)c1ccc(-c2ccc(NS(=O)(=O)c3ccc4ccccc4c3)cc2)cc1 | 9.8 | 
45 | COc1cccc(-c2ccc(NS(=O)(=O)c3ccc4ccccc4c3)cc2)c1 | 31 | 
46 | COC(=O)c1cccc(-c2ccc(NS(=O)(=O)c3ccc4cc(OC)ccc4c3)cc2)c1 |  | IC50 [1]: 26 µM; IC50 (Prothrombin): > 62 µM; IC50 [4]: 2.8 µM; IC50 (Plasminogen): > 62 µM
47 | COc1ccc2cc(S(=O)(=O)Nc3ccc(-c4cccc(C(N)=O)c4)cc3)ccc2c1 | > 62 | 
48 | COc1ccc2cc(S(=O)(=O)Nc3ccc(-c4cccc(F)c4)cc3)ccc2c1 | > 62 | 
49 | COc1cccc(-c2ccc(NS(=O)(=O)c3ccc4cc(OC)ccc4c3)cc2)c1 | 19 | 
50 | COc1ccc2cc(S(=O)(=O)Nc3ccc(-c4cccc(N)c4)cc3)ccc2c1 | 62 | 
51 | COc1ccc(-c2ccc(NS(=O)(=O)c3ccc4cc(OC)ccc4c3)cc2)cc1 | 23 | 
52 | COc1ccc(-c2ccc(NS(=O)(=O)c3ccc4cc(OC)ccc4c3)cc2OC)cc1 | 8 | 
53 | [H]/N=C(\N)c1ccc2cc(C(=O)Nc3ccc(CN)cc3)ccc2c1 |  | IC50 [1]: > 62 µM; IC50 (Prothrombin): > 62 µM; IC50 (Plasminogen): > 62 µM
